{"source": "ChEMBL document CHEMBL1165950", "about": "“Design and synthesis of new potent anticancer pyrazoles with high FLT3 kinase inhibitory selectivity” (Bioorg Med Chem, 2010)", "key": {"[1]": {"tested_on": "MCF7", "test": "Cytotoxicity against human MCF7 cells assessed as cell growth at 0.001 uM after 48 hrs by sulforhodamine B assay", "format": "functional", "conditions": "MCF7, 48 h, read-out: Activity"}, "[2]": {"tested_on": "SR", "test": "Cytotoxicity against human SR cells assessed as cell growth at 0.001 uM after 48 hrs by sulforhodamine B assay", "format": "functional", "conditions": "read-out: Activity"}, "[3]": {"tested_on": "SK-MEL-28", "test": "Cytotoxicity against human SK-MEL-28 cells assessed as cell growth at 1 uM after 48 hrs by sulforhodamine B assay", "format": "functional", "conditions": "SK-MEL-28, 48 h, read-out: Activity"}, "[4]": {"tested_on": "NCI-H226", "test": "Cytotoxicity against human NCI-H226 cells assessed as cell growth at 0.01 uM after 48 hrs by sulforhodamine B assay", "format": "functional", "conditions": "NCI-H226, 48 h, read-out: Activity"}, "[5]": {"test": "Cytotoxicity against human […] cells assessed as cell growth at 10 uM", "format": "functional", "conditions": "read-out: Activity", "outline": "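NCI-60 screen: cells grown in RPMI 1640 with 5% FBS and 2 mM L-glutamine, plated at 5000–40,000 cells/well according to doubling time, and preincubated 24 h at 37 °C, 5% CO2. The single 10 µM dose (DMSO stock) was added, then incubated 48 h. Cells were TCA-fixed and stained with 0.4% SRB, read at 515 nm, and growth % calculated against time-zero and control plates.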"}, "[6]": {"tested_on": "HCT-116", "test": "Cytotoxicity against human HCT116 cells assessed as cell growth at 100 nM after 48 hrs by sulforhodamine B assay", "format": "functional", "conditions": "HCT-116, 48 h, read-out: Activity"}, "[7]": {"tested_on": "HCC 2998", "test": "Cytotoxicity against human HCC2998 cells assessed as cell growth at 100 nM after 48 hrs by sulforhodamine B assay", "format": "functional", "conditions": "HCC 2998, 48 h, read-out: Activity"}, "[8]": {"tested_on": "NCI-H226", "test": "Cytotoxicity against human NCI-H226 cells assessed as cell growth at 10 uM after 48 hrs by sulforhodamine B assay", "format": "functional", "conditions": "NCI-H226, 48 h, read-out: Activity"}, "[9]": {"tested_on": "UO-31", "test": "Cytotoxicity against human UO31 cells assessed as cell growth at 10 uM after 48 hrs by sulforhodamine B assay", "format": "functional", "conditions": "UO-31, 48 h, read-out: Activity"}, "[10]": {"tested_on": "SK-MEL-5", "test": "Cytotoxicity against human SK-MEL-5 cells assessed as cell growth at 1 uM after 48 hrs by sulforhodamine B assay", "format": "functional", "conditions": "SK-MEL-5, 48 h, read-out: Activity"}, "[11]": {"tested_on": "RXF 393", "test": "Cytotoxicity against human RXF393 cells assessed as cell growth at 10 uM after 48 hrs by sulforhodamine B assay", "format": "functional", "conditions": "RXF 393, 48 h, read-out: Activity"}, "[12]": {"tested_on": "NCI-H460", "test": "Cytotoxicity against human NCI-H460 cells assessed as cell growth at 1 uM after 48 hrs by sulforhodamine B assay", "format": "functional", "conditions": "NCI-H460, 48 h, read-out: Activity"}, "[13]": {"target": "Receptor-type tyrosine-protein kinase FLT3 (Homo sapiens, UniProt P36888)", "sequence (P36888 whole entry)": "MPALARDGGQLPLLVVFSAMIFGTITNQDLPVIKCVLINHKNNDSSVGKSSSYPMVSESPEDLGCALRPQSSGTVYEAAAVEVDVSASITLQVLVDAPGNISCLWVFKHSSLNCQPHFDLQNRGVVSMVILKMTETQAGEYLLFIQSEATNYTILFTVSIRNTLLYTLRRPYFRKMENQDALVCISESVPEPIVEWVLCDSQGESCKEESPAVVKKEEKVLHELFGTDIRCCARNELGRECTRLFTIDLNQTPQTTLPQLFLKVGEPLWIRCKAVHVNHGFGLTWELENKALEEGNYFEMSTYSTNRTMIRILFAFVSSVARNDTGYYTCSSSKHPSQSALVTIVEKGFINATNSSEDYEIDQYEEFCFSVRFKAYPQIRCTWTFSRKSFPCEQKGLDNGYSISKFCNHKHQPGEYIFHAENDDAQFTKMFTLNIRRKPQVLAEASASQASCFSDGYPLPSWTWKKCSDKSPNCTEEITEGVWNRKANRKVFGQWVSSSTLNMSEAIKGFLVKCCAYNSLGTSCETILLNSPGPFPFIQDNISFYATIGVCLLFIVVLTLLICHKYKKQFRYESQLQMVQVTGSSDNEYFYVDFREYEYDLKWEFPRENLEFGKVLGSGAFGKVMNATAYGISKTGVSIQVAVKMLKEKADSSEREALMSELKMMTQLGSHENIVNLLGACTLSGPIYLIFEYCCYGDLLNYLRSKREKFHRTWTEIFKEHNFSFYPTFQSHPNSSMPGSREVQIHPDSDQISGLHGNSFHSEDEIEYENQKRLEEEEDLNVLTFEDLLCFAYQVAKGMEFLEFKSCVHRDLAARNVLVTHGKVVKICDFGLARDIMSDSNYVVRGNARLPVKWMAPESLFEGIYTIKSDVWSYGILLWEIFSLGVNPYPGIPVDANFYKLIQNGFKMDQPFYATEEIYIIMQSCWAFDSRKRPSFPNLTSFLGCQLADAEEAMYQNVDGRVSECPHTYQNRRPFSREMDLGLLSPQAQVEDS", "test": "Inhibition of FLT3 by HotSpot assay"}, "[14]": {"target": "Receptor-type tyrosine-protein kinase FLT3 (Homo sapiens) (UniProt P36888)", "sequence (P36888 whole entry)": "as above", "test": "Inhibition of FLT3 at 10 uM by HotSpot assay"}}, "data": [{"smiles": "COc1cc(C)cc(-c2nn(CC#N)cc2-c2ccc(-c3cccc(C(C)=O)c3)nc2)c1", "values": [{"measurement": "growth at 0.001 µM", "setting": "[1]", "result": 94, "unit": "%"}, {"measurement": "growth at 0.001 µM", "setting": "[2]", "result": 97, "unit": "%"}, {"measurement": "growth at 1 µM", "setting": "[3]", "result": 31, "unit": "%"}, {"measurement": "growth at 0.01 µM", "setting": "[4]", "result": 88, "unit": "%"}, {"measurement": "growth at 10 µM", "setting": "[5]", "result": 17.7, "unit": "%"}, {"measurement": "growth at 0.1 µM", "setting": "[6]", "result": 78, "unit": "%"}, {"measurement": "growth at 0.1 µM", "setting": "[7]", "result": 81, "unit": "%"}, {"measurement": "growth at 10 µM", "setting": "[8]", "result": -3, "unit": "%"}, {"measurement": "growth at 10 µM", "setting": "[9]", "result": -6, "unit": "%"}, {"measurement": "growth at 1 µM", "setting": "[10]", "result": -13, "unit": "%"}, {"measurement": "growth at 10 µM", "setting": "[11]", "result": -58, "unit": "%"}, {"measurement": "growth at 1 µM", "setting": "[12]", "result": -27, "unit": "%"}]}, {"smiles": "COc1cc(C)cc(-c2nn(CC#N)cc2-c2ccnc(-c3ccc(N(C)C)cc3)c2)c1", "values": [{"measurement": "growth at 0.001 µM", "setting": "[1]", "result": 104, "unit": "%"}, {"measurement": "growth at 0.001 µM", "setting": "[2]", "result": 96, "unit": "%"}, {"measurement": "growth at 1 µM", "setting": "[3]", "result": 45, "unit": "%"}, {"measurement": "growth at 0.01 µM", "setting": "[4]", "result": 105, "unit": "%"}, {"measurement": "growth at 0.1 µM", "setting": "[6]", "result": 11, "unit": "%"}, {"measurement": "growth at 0.1 µM", "setting": "[7]", "result": 20, "unit": "%"}, {"measurement": "growth at 10 µM", "setting": "[8]", "result": -22, "unit": "%"}, {"measurement": "growth at 1 µM", "setting": "[10]", "result": -40, "unit": "%"}, {"measurement": "growth at 10 µM", "setting": "[11]", "result": -24, "unit": "%"}, {"measurement": "growth at 1 µM", "setting": "[12]", "result": -27, "unit": "%"}]}, {"smiles": "COc1cc(C)cc(-c2c(-c3ccnc(-c4ccc(C(C)=O)cc4)c3)cnn2CC#N)c1", "values": [{"measurement": "growth at 0.001 µM", "setting": "[1]", "result": 96, "unit": "%"}, {"measurement": "growth at 0.001 µM", "setting": "[2]", "result": 96, "unit": "%"}, {"measurement": "growth at 1 µM", "setting": "[3]", "result": 44, "unit": "%"}, {"measurement": "growth at 0.01 µM", "setting": "[4]", "result": 93, "unit": "%"}, {"measurement": "growth at 10 µM", "setting": "[5]", "result": 67.6, "unit": "%"}, {"measurement": "growth at 0.1 µM", "setting": "[6]", "result": 73, "unit": "%"}, {"measurement": "growth at 0.1 µM", "setting": "[7]", "result": 104, "unit": "%"}, {"measurement": "growth at 10 µM", "setting": "[8]", "result": 35, "unit": "%"}, {"measurement": "growth at 10 µM", "setting": "[9]", "result": 15, "unit": "%"}, {"measurement": "growth at 1 µM", "setting": "[10]", "result": -37, "unit": "%"}, {"measurement": "growth at 10 µM", "setting": "[11]", "result": -27, "unit": "%"}, {"measurement": "growth at 1 µM", "setting": "[12]", "result": -9, "unit": "%"}]}, {"smiles": "COc1cc(C)cc(-c2c(-c3ccnc(-c4ccc(N(C)C)cc4)c3)cnn2CC#N)c1", "values": [{"measurement": "growth at 10 µM", "setting": "[5]", "result": 0.08, "unit": "%"}, {"measurement": "IC50", "setting": "[13]", "result": 1.74, "unit": "µM"}, {"measurement": "growth at 10 µM", "setting": "[9]", "result": 7, "unit": "%"}, {"measurement": "growth at 1 µM", "setting": "[10]", "result": -31, "unit": "%"}, {"measurement": "inhibition", "setting": "[14]", "result": 82.3, "unit": "%"}, {"measurement": "growth at 1 µM", "setting": "[12]", "result": -53, "unit": "%"}]}, {"smiles": "Cc1cc(O)cc(-c2nn(CC#N)cc2-c2ccnc(-c3ccc(N(C)C)cc3)c2)c1", "values": [{"measurement": "growth at 0.001 µM", "setting": "[1]", "result": 97, "unit": "%"}, {"measurement": "growth at 0.001 µM", "setting": "[2]", "result": 93, "unit": "%"}, {"measurement": "growth at 1 µM", "setting": "[3]", "result": 32, "unit": "%"}, {"measurement": "growth at 0.01 µM", "setting": "[4]", "result": 94, "unit": "%"}, {"measurement": "growth at 10 µM", "setting": "[5]", "result": 41.6, "unit": "%"}, {"measurement": "growth at 0.1 µM", "setting": "[6]", "result": 87, "unit": "%"}, {"measurement": "growth at 0.1 µM", "setting": "[7]", "result": 87, "unit": "%"}, {"measurement": "growth at 10 µM", "setting": "[8]", "result": -38, "unit": "%"}, {"measurement": "growth at 10 µM", "setting": "[9]", "result": -19, "unit": "%"}, {"measurement": "growth at 1 µM", "setting": "[10]", "result": -26, "unit": "%"}, {"measurement": "growth at 10 µM", "setting": "[11]", "result": -46, "unit": "%"}]}, {"smiles": "Cc1cc(O)cc(-c2nn(CC#N)cc2-c2ccnc(-c3ccc(Oc4ccccc4)cc3)c2)c1", "values": [{"measurement": "growth at 0.001 µM", "setting": "[1]", "result": 92, "unit": "%"}, {"measurement": "growth at 0.001 µM", "setting": "[2]", "result": 94, "unit": "%"}, {"measurement": "growth at 1 µM", "setting": "[3]", "result": 30, "unit": "%"}, {"measurement": "growth at 0.01 µM", "setting": "[4]", "result": 89, "unit": "%"}, {"measurement": "growth at 0.1 µM", "setting": "[6]", "result": 86, "unit": "%"}, {"measurement": "growth at 0.1 µM", "setting": "[7]", "result": 107, "unit": "%"}, {"measurement": "growth at 10 µM", "setting": "[8]", "result": -63, "unit": "%"}, {"measurement": "growth at 10 µM", "setting": "[9]", "result": -81, "unit": "%"}, {"measurement": "growth at 10 µM", "setting": "[11]", "result": -87, "unit": "%"}, {"measurement": "growth at 1 µM", "setting": "[12]", "result": -79, "unit": "%"}]}]}
